Where “and” joins values, the source holds several entries; their conditions need not be identical. Equal values may be shown once. Read-outs that look alike come from different tables or passages of the source.
Columns and labels:
GST (DCNB, GST μ) = assay: Liver cytosolic GST activity, DCNB as substrate, after oral dosing of mice; format: in vivo; settings: C57BL/6 mice, 100 mg/kg p.o. 3 days, vs corn oil
GSTp mRNA = assay: Northern blot of liver RNA, GSTp mRNA in CAR; format: in vivo, mice; settings: isopimpinellin 150 mg/kg p.o. 24 h; TC 3 mg/kg i.p. 6 h
SXR [1] = molecular target: T1, SXR (Homo sapiens, UniProt O75469); assay: GAL-SXR reporter assay; format: cell-based
T1 sequence (O75469 146-433 limits assumed): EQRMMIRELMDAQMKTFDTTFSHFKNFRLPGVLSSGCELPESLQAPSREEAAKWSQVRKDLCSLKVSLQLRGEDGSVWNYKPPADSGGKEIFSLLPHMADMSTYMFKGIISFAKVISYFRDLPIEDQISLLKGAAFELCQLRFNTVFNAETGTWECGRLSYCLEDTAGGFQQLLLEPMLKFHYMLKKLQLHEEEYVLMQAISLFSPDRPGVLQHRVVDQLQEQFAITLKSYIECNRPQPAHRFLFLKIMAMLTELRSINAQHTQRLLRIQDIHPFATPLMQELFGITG

SXR and SRC-1 RID = SXR and SRC-1 RID (Homo sapiens, UniProt O75469); assay: Mammalian two-hybrid assay, Gal-SRC-1 RID + VP-L-SXR in CV-1 cells; format: cell-based; settings: isopimpinellin 50 μM, RIF 10 μM
SXR and SRC-1 RID, sequence (Q15788 570-780 partner limits assumed, one chain of several): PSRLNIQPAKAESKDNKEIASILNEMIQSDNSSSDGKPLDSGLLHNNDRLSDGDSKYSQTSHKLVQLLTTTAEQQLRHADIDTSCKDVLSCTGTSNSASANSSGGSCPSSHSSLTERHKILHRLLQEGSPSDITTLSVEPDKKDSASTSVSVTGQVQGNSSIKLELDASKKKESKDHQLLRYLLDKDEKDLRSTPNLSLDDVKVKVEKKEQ

GSTμ = assay: Western blot of liver cytosol, GSTμ protein expression; format: in vivo, mice; settings: SENCAR mice, 35, 70, 150 mg/kg p.o.
Cyp2b10 mRNA = assay: Northern blot of liver RNA, Cyp2b10 mRNA in CAR; settings: isopimpinellin 150 mg/kg p.o. 24 h, TC 3 mg/kg i.p. 6 h
SXR [2] = molecular target: SXR (Homo sapiens, UniProt O75469); assay: SXR-DR3 reporter assay; format: cell-based
Target sequence in this assay (O75469 whole entry): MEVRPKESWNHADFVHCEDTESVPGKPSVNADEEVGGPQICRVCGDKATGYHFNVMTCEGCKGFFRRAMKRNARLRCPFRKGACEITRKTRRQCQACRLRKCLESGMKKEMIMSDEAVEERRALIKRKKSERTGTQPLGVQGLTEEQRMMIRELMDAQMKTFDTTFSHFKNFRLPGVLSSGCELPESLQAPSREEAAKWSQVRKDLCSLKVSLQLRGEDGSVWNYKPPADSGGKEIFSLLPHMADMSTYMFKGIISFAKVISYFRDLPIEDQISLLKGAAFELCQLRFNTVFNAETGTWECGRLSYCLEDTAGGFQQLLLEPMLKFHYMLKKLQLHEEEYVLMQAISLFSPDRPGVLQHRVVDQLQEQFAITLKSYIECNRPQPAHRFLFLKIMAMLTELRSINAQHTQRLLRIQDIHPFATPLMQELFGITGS
Target sequence in this assay (P19793 whole entry partner): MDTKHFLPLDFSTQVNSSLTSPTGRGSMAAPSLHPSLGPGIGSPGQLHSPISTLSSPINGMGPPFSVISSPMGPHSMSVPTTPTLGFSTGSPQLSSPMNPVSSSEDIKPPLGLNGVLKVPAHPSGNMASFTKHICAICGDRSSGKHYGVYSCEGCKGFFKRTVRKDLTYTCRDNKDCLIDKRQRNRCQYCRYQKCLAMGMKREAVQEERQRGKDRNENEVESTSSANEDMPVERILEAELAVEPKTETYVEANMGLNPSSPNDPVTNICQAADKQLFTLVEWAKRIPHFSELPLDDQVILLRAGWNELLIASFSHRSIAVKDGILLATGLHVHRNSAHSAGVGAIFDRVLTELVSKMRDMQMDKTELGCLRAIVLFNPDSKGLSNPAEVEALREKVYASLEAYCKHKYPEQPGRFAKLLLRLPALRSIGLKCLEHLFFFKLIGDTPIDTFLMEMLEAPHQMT

P450 = assay: Liver microsomal P450 content after oral dosing of mice; format: in vivo; settings: C57BL/6 mice, 100 mg/kg p.o. 3 days, vs corn oil
GSTa1 mRNA = assay: Northern blot of liver RNA, GSTa1 mRNA in CAR; format: in vivo, mice; settings: isopimpinellin 150 mg/kg p.o. 24 h; TC 3 mg/kg i.p. 6 h
[3] = molecular target: mCAR-LBD fused to the Gal4 DNA binding domain (Mus musculus, UniProt O35627); assay: CAR transfection assay, Gal4-mCAR LBD fusion reporter in HepG2 cells; format: cell-based, murine; settings: HepG2, 4 μM androstanol; 250 nM TC or 0.1–100 μM isopimpinellin, 24 h
mCAR-LBD fused to the Gal4 DNA binding domain, sequence (O35627 119-358 limits assumed): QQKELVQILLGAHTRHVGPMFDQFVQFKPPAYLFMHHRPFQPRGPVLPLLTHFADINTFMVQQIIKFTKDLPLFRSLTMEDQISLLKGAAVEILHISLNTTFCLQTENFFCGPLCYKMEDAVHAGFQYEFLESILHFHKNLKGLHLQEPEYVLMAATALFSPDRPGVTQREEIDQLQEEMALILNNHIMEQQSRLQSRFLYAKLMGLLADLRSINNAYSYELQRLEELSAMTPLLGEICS

GSTα = assay: Western blot of liver cytosol, GSTα protein expression; format: in vivo; settings: SENCAR mice, 35, 70, 150 mg/kg p.o., particularly at the highest doses
Cyp3a11 mRNA = assay: Northern blot of liver RNA, Cyp3a11 mRNA in CAR; settings: isopimpinellin 150 mg/kg p.o. 24 h, TC 3 mg/kg i.p. 6 h
NQO = assay: Liver cytosolic NQO activity; format: in vivo, mice; settings: female SENCAR mice, 35, 70, 150 mg/kg p.o. 4 days, vs corn oil
P450 1A1/1A2 = settings: mouse, in vivo
PXR LBD and SRC-1 RID = PXR LBD and SRC-1 RID (Mus musculus, UniProt O54915); assay: Mammalian two-hybrid assay, Gal-SRC-1 RID + VP-L-PXR in CV-1 cells; format: cell-based; settings: isopimpinellin 50 μM; PCN 10 μM; Figure 7A
PXR LBD and SRC-1 RID, sequence (Q15788 570-780 partner limits assumed, one chain of several): as the sequence (Q15788 570-780 partner limits assumed, one chain of several) above
In short: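 Mammalian two-hybrid in CV-1 cells co-transfected with Gal-SRC-1 RID and/or VP-L-PXR, plus MH100-tk-luc reporter and CMX-β-gal. Cells were exposed to compound or solvent control in medium for 18–24 h. Interaction was taken as luciferase activity normalised to β-gal activity; mean ± SD.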

P450s 1A1/2 = assay: Liver microsomal P450 1A activity; format: in vivo, mice; settings: mouse, in vivo
PXR = molecular target: T2, PXR (Mus musculus, UniProt O54915); assay: GAL-PXR reporter assay; format: cell-based
T2 sequence (O54915 143-430 limits assumed): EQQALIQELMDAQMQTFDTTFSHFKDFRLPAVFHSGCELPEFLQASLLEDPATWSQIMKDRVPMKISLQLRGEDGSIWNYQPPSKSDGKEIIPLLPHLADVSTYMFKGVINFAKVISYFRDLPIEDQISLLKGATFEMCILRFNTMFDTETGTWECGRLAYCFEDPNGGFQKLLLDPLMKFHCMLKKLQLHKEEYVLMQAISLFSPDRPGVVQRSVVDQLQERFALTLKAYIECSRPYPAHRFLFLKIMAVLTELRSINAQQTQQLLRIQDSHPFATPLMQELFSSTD

P450s 2B9/10 [4] = settings: mice treated 3 consecutive days; ref Kleiner et al., 2001; cited from earlier work
P450 3A11 [5] = assay: Liver microsomal P450 3A activity; format: in vivo, mice; settings: mouse, in vivo
GSTπ = assay: Western blot of liver cytosol, GSTπ protein expression; format: in vivo; settings: SENCAR mice, 35, 70, 150 mg/kg p.o.
P450s 2B9/10 [6] = assay: Liver microsomal P450 2B activity; format: in vivo, mice; settings: mouse, in vivo
P450 3A11 [7] = settings: mouse, in vivo, po, 100 mg/kg
[8] = tested on: GST (cumene hydroperoxide); assay: Liver GST activity, cumene hydroperoxide as substrate, after oral dosing of mice; format: in vivo; settings: female SENCAR mice, even at the highest doses, data not shown
P450 2B10 = settings: mouse, in vivo

COc1c2ccoc2c(OC)c2oc(=O)ccc12 [isopimpinellin, 5,8-dimethoxypsoralen]
GST activity using DCNB as a substrate, liver cytosol (GST (DCNB, GST μ)): highest increase | Increase in hepatic GSTp mRNA, CAR(−/−) mice (GSTp mRNA): ≥ 5 fold | Increase in hepatic GSTp mRNA, female CAR(+/+) mice (GSTp mRNA): ~ 8 fold | EC50 (SXR [1]): ~35 µM | Max (concentration to reach maximal effect), GAL-SXR (SXR [1]; CV-1 cells, 18–24 h): 100,000 nM | EC50 (SXR [1]; ED50, GAL-SXR activation, CV-1 cells, 18–24 h, luciferase normalized by β-gal): 35.5 µM | Concentration to reach maximal effect, times higher than RIF (SXR [1]; GAL-SXR reporter system): 10 times | Induced interaction of receptor LBD and SRC-1 (Figure 7B) (SXR and SRC-1 RID): ~ 2 fold | Hepatic expression of GST μ protein, dose-response study (GSTμ): no increase | Induction of hepatic Cyp2b10 mRNA, CAR(−/−) mice (Cyp2b10 mRNA): attenuated | Induction of hepatic Cyp2b10 mRNA, CAR(+/+) mice (Cyp2b10 mRNA; male and female): ~ 4 fold | EC50 (SXR [2]): 39.8 µM | Max (concentration to reach maximal effect), SXR-DR3 (SXR [2]; CV-1 cells, full length SXR): 100,000 nM | P450 content, liver microsomes (P450): increased | Increase in hepatic GSTa1 mRNA, female CAR(−/−) mice (GSTa1 mRNA): ~ 3 fold | Increase in hepatic GSTa1 mRNA, male CAR(−/−) mice (GSTa1 mRNA): ~ 8 fold | Increase in hepatic GSTa1 mRNA, male and female CAR(+/+) mice (GSTa1 mRNA): 10–11 fold | Effect on the inhibitory effect of androstanol on Gal4 reporter expression (mCAR-LBD) [3]: counteracted | Hepatic expression of GST α protein, dose-response study (GSTα): greatly increased | Induction of hepatic Cyp3a11 mRNA, CAR(−/−) mice (Cyp3a11 mRNA): still observed | Induction of hepatic Cyp3a11 mRNA, CAR(+/+) mice (Cyp3a11 mRNA; male and female): ~ 4 fold | Liver cytosolic NQO activity, dose-response study (NQO): increased at all doses | P450 1A1/1A2 protein levels, dose-response study (P450 1A1/1A2): elevated | P450 1A1/1A2 protein expression (western blot densitometry) (P450 1A1/1A2; po, 100 mg/kg): increased | Induced interaction of PXR LBD and SRC-1 RID compared to the control (PXR LBD and SRC-1 RID): over 4 fold | P450 1 activity, liver microsomes, dose-response study (P450s 1A1/2): significant increases | EC50 (PXR): ~17 µM | Max (concentration to reach maximal effect), GAL-PXR (PXR; CV-1 cells, 18–24 h): 100,000 nM | EC50 (PXR; ED50, GAL-PXR activation, CV-1 cells, 18–24 h, luciferase normalized by β-gal): 18 µM and 17.8 µM | Concentration to reach maximal effect, times higher than PCN (PXR; GAL-PXR reporter system): 30 times | Hepatic P450 2B9/10 activity at 1 h after the final dose (P450s 2B9/10 [4]): no elevation | Increase in hepatic P450 2B9/10 activity at 24 h after the final dose (P450s 2B9/10 [4]): 100 fold | P450 3A activity, liver microsomes, dose-response study (P450 3A11 [5]): increased | Increase in P450 3A activity (testosterone), liver microsomes (P450 3A11 [5]; po, 100 mg/kg): 3–4 fold | Hepatic expression of GST π protein, dose-response study (GSTπ): modest increase | Increase in P450 2B9/10 enzyme activity, dose-response study (P450s 2B9/10 [6]): 300 fold | P450 2B activity, liver microsomes, dose-response study (P450s 2B9/10 [6]): significant increases | Increase in P450 2B activity (pentoxyresorufin), liver microsomes (P450s 2B9/10 [6]; po, 100 mg/kg): ~ 5 fold | P450 3A11 protein expression (western blot densitometry) (P450 3A11 [7]): increased | GST activity using cumene hydroperoxide as a substrate [8]: no differences | Increase in P450 2B9/10 protein expression (optical density), dose-response study (P450 2B10): 2–3 fold | P450 2B10 protein levels, dose-response study (P450 2B10): significantly elevated | P450 2B10 protein expression (western blot densitometry) (P450 2B10; po, 100 mg/kg): increased

From paper PMC2585982 (Toxicology and applied pharmacology, 2008)
